The source made the active and inactive calls. The calls are words filed in the database; no cut-off is given here. Numbered stars: 1 amine (or outer) side, 2 acyl side, 3 side chain; on linkers, the order of the positions; unused ones are H or OH. Square brackets hold non-standard residues; d marks the D form. Peptide text beside a SMILES is read from it. X1 = O=C([C@@H]1Cc2nc[nH]c2CN1[*:1])[*:2]; Tic = O=C(O)[C@@H]1Cc2ccccc2CN1
Assays:
[1] = target: T1, Type-1 angiotensin II receptor (Homo sapiens) (UniProt P30556); assay: Displacement of [3H]valsartan from human recombinant AT1 receptor expressed in CHO cells at 10 uM after 40 mins by liquid scintillation counting; type: cell-based
T1 sequence (whole entry): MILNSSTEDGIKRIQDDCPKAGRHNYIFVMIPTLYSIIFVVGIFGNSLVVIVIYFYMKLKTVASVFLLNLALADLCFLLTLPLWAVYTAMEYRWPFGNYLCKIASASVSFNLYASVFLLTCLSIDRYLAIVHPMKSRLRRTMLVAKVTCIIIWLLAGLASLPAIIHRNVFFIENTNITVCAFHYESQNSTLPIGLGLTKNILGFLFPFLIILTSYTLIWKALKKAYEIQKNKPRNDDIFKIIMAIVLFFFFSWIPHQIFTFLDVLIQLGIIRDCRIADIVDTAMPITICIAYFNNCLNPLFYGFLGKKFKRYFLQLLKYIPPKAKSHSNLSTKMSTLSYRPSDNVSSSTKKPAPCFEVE
In short: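 Intact CHO-AT1 cells, human AT1 receptor stably expressed, prewashed in PBS, then 15 min in DMEM at 37 °C. Test agent at 10^-5 M with [3H]Valsartan (final 1.5 nM) for 40 min at 37 °C. Nonspecific binding with 1 μM Candesartan. Specific binding reported as percent of control, binding in medium only. Cell-bound radioactivity solubilized in 0.2 M NaOH and counted.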

[2] = Metabolic stability in CHOK1 cells harboring endogenous IRAP at 0.1 to 10000 nM pretreated for 40 mins by [3H]angiotensin 4 competition binding assay in absence of chelator EDTA and 1, 10-phenantroline; type: ADME, cell-based, Cricetulus griseus; settings: chinese hamster, cho-k1, 40 min, 10 µM
In short: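 Membrane homogenates of CHO-K1 cells carrying endogenous IRAP, equivalent to 4×10^5 cells, in 50 mM Tris-HCl pH 7.4 assay buffer. Preincubated 40 min at 37 °C with compound, no chelator added. [3H]Ang IV (final 3 nM) then added for 30 min at 37 °C. Nonspecific binding with 10 μM Ang IV. Filtered on BSA-presoaked GF/B filters and counted. Specific binding given as percent of control.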

[3] = target: T2, Type-1 angiotensin II receptor (Homo sapiens, UniProt P30556); assay: Displacement of [3H]valsartan from human recombinant AT1 receptor expressed in CHO cells after 40 mins by liquid scintillation counting; type: cell-based
T2 sequence (P30556 whole entry): T1 sequence (whole entry)
In short: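 CHO cells stably expressing human AT1 receptor, washed twice in PBS at room temperature, then 15 min in DMEM at 37 °C. Competition with [3H]Valsartan (final 1.5 nM) over a full dose range for 40 min at 37 °C. Nonspecific binding defined with 1 μM Candesartan. Cells washed 3× in cold PBS and lysed in 0.2 M NaOH before scintillation counting. IC50 by nonlinear regression, Ki by Cheng–Prusoff.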

| Activity [1] | Stability [2] | Ki [3] [nM] | SMILES |
| --- | --- | --- | --- |
| inactive | Unstable | – | CC[C@H](C)[C@H](NC(=O)[C@H](Cc1ccc(O)cc1)NC(=O)[C@@H](N)C(C)C)C(=O)N[C@H]1Cc2c([nH]c3ccccc23)CN(CC(=O)N[C@@H](Cc2ccccc2)C(=O)O)C1=O |
| inactive | Unstable | – | CC[C@H](C)[C@H](NC(=O)[C@H](Cc1ccc(O)cc1)NC(=O)[C@@H](N)C(C)C)C(=O)N[C@H]1Cc2ccccc2CN(CC(=O)N[C@@H](Cc2ccccc2)C(=O)O)C1=O |
| inactive | Stable | – | CC[C@H](C)[C@H](NC(=O)[C@H](Cc1ccc(O)cc1)NC(=O)[C@@H](CN)C(C)C)C(=O)N[C@H]1Cc2c([nH]c3ccccc23)CN(CC(=O)N[C@@H](Cc2ccccc2)C(=O)O)C1=O |

Further lines, the compound ahead of its results:

| SMILES | Activity [1] | Stability [2] | Ki [3] [nM] |
| --- | --- | --- | --- |
| CC[C@H](C)[C@H](NC(=O)[C@H](Cc1ccc(O)cc1)NC(=O)[C@@H](N)C(C)C)C(=O)N1Cc2[nH]cnc2C[C@H]1C(=O)N1CCC[C@H]1C(=O)N[C@@H](Cc1ccccc1)C(=O)O (H-VYI[X1]PF-OH) | inactive | – | – |
| CC[C@H](C)[C@H](NC(=O)[C@H](Cc1ccc(O)cc1)NC(=O)[C@@H](CN)C(C)C)C(=O)N[C@H]1Cc2ccccc2CN(CC(=O)N[C@@H](Cc2ccccc2)C(=O)O)C1=O | Active | Stable | 141 |
| CC[C@H](C)[C@H](NC(=O)[C@H](Cc1ccc(O)cc1)NC(=O)[C@@H](N)C(C)C)C(=O)N1Cc2ccccc2C[C@H]1C(=O)N1CCC[C@H]1C(=O)N[C@@H](Cc1ccccc1)C(=O)O (H-VYI[Tic]PF-OH) | inactive | – | – |

Source: ChEMBL document CHEMBL1154281 (J Med Chem, 2009)
